# Source: ChEMBL document CHEMBL4376812 (J Med Chem, 2019)
# Legend:
# [1] = Metabolic stability in mouse liver microsomes assessed as half life; format: ADME, Microsome
# In short: (§1)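 Liver microsomes from human, rat, mouse, dog, cynomolgus monkey and rabbit were incubated with compound. Stability is reported as half-life (T1/2, min). Values are means of at least three separate experiments.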
# [2] = Metabolic stability in human liver microsomes assessed as half life; format: ADME, Microsome; in short: as §1
# [3] = Metabolic stability in dog liver microsomes assessed as half life; format: ADME, Canis lupus familiaris, Microsome; in short: as §1
# [4] = Metabolic stability in cynomolgus monkey liver microsomes assessed as half life; format: ADME, Macaca fascicularis, Microsome; in short: as §1
# [5] = Metabolic stability in rabbit liver microsomes assessed as half life; format: ADME, Oryctolagus cuniculus, Microsome; in short: as §1
# Cytochrome P450 3A4 = Cytochrome P450 3A4 (Homo sapiens, UniProt P08684); assay: Induction of CYP3A4 (unknown origin) by PXR-transactivation assay; format: ADME
# In short: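 CYP3A4 induction measured by PXR transactivation, read out as EC50. The highest concentration tested was 40 μM.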
# [6] = Protein binding in human assessed as unbound fraction; format: ADME
# [7] = Protein binding in cynomolgus monkey assessed as unbound fraction; format: ADME, Macaca fascicularis
# [8] = Cmax in C57BL/6 mouse at 10 mg/kg, po; format: ADME, organism-based; parameters: dose 10 mg/kg, route oral; settings: in vivo
# In short: (§2)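 Oral PK: single dose of 10 mg/kg as a solution in ethanol/TPGS/PEG 300 (5:5:90) given to mouse, dog and monkey. Cmax (μM), AUC (μM × h) and bioavailability F (%) were derived, with F taken against the iv arm.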
# [9] = Clearance in dog at 2 mg/kg, iv; format: ADME, organism-based, Canis lupus familiaris; settings: in vivo
# In short: (§3)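 Dog and monkey iv PK: 2 mg/kg given by iv administration. Clearance (mL min⁻¹ kg⁻¹), Vss, T1/2 (h) and MRT (h) were derived.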
# [10] = Half life in dog at 2 mg/kg, iv; format: ADME, organism-based, Canis lupus familiaris; settings: in vivo; in short: as §3
# [11] = Cmax in dog at 10 mg/kg, po; format: ADME, organism-based, Canis lupus familiaris; parameters: dose 10 mg/kg, route oral; settings: in vivo; in short: as §2
# [12] = Oral bioavailability in dog at 10 mg/kg; format: ADME, organism-based, Canis lupus familiaris; settings: in vivo; in short: as §2
# [13] = Cmax in cynomolgus monkey at 10 mg/kg, po; format: ADME, organism-based, Macaca fascicularis; parameters: dose 10 mg/kg, route oral; settings: in vivo; in short: as §2
# Mus musculus [14] = assay: Antiinflammatory activity in CD40-induced colitis model of SCID mouse assessed as inhibition of IL-2 driven body weight loss at 50 mg/kg, po administered twice daily relative to control; format: functional; settings: in the assay text read “IL-12 driven” for “IL-2 driven”
# In short: (§4)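 Colitis induced by anti-CD40 in SCID mice. Compound was given orally at 50 mg/kg twice daily. Read-outs were peak weight loss (IL-12 driven) and histological scores.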
# Mus musculus [15] = assay: Antiinflammatory activity in CD40-induced colitis model of SCID mouse assessed as inhibition of histological scores in intestine at 50 mg/kg, po administered twice daily relative to control; format: functional; in short: as §4
# Cytochrome P450 3A4, sequence (P08684 whole entry): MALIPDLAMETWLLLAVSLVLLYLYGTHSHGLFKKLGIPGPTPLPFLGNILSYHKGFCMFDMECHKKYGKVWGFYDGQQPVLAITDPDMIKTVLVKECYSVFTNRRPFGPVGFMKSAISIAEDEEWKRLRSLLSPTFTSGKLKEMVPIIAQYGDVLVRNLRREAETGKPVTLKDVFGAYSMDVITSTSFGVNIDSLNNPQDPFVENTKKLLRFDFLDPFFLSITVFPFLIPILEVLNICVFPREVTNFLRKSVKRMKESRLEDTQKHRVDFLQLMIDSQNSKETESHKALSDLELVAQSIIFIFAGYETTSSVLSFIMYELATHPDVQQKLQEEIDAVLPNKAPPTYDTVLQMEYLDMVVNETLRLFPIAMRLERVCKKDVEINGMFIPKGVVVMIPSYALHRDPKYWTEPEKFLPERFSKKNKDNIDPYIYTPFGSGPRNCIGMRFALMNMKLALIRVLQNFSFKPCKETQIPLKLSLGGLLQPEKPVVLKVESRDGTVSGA
smiles,measurement,setting,value
[2H]C([2H])([2H])NC(=O)c1nnc(NC(=O)C2CC2)cc1Nc1cccc(-c2ncn(C)n2)c1OC [DEUCRAVACITINIB],half-life,[1],> 2 h
same,half-life,[2],> 2 h
same,half-life,[3],> 2 h
same,half-life,[4],> 2 h
same,half-life,[5],> 2 h
same,EC50,Cytochrome P450 3A4,> 40 µM
same,fraction unbound,[6],0.13
same,fraction unbound,[7],0.12
same,Cmax,[8],7.5 µM
same,clearance,[9],6.8 mL/min/kg
same,half-life,[10],4.6 h
same,Cmax,[11],6.9 µM
same,bioavailability,[12],128%
same,Cmax,[13],5.9 µM
same,inhibition in vivo at 50 mg/kg,Mus musculus [14],99%
same,inhibition in vivo at 50 mg/kg,Mus musculus [15],70%
